According to PMC2933822 (Chemical research in toxicology, 2010):
pIC50: −log10 of the molar value. “Also recorded” adds a separate entry of the source. Where two headings read alike, the source gives them in different places.

Tests used:
[1] = system: Human HaCaT keratinocytes; test: Phototoxicity / dark cytotoxicity, neutral red uptake assay, UVA; assay type: cell-based; details: for pIC50: HaCaT
[2] = system: cisplatin-resistant derivative cell line A2780CIS; test: Phototoxicity / dark cytotoxicity, neutral red uptake assay, UVA; assay type: cell-based, human; details: for pIC50: neutral red dye uptake
Method in brief: (§1)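 Cells were kept antibiotic-free in RPMI with 10% FBS at 37 °C in 5% CO2. They were washed in PBS, then given the test compound in EBSS for 1 h at 37 °C. Light plates received 5 J cm−2 UVA (1.77 mW cm−2, λmax 365 nm, below 320 nm filtered); dark plates were sham irradiated in parallel. Read-out was neutral red uptake. IC50 came from non-linear regression, 2-4 experiments in triplicate. The ratio is cisplatin IC50 (same conditions) over complex IC50.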

[3] = system: A2780 human ovarian carcinoma cells; test: as above; assay type: cell-based; details: for pIC50: neutral red dye uptake; for IC50 (cisplatin)/IC50(photoPt): A2780, fold difference vs cisplatin under identical conditions
Method in brief: as §1

HaCaT, A2780, A2780CIS = test: Photo- and dark cytotoxicity stated in words across the cell lines; assay type: cell-based, human; details: UVA 365 nm irradiation
Method in brief: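 HaCaT keratinocytes (DMEM, 5% FBS, 1% non-essential amino acids) and A2780 or A2780CIS cells (RPMI, 10% FBS) were grown at 37 °C without antibiotics. Cells were PBS-washed, then exposed 1 h at 37 °C to test compound in EBSS. They received 5 J cm−2 UVA (1.77 mW cm−2, λmax 365 nm, <320 nm filtered), with sham-irradiated parallel dark plates. Read-out was neutral red uptake. IC50s came from non-linear regression, 2-4 experiments in triplicate.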

DNA = test: Comet assay; assay type: cell-based, human; details: +UVA 5 J cm^−2, then H2O2
[4] = system: cisplatin-resistant derivative cell line A2780CIS; details: cited from earlier work
a number of cell lines = details: photoactivated; cited from earlier work
[5] = system: Human HaCaT keratinocytes; details: cited from earlier work
[6] = system: A2780 human ovarian carcinoma cells; details: cited from earlier work
[7] = +365 nm (5 J cm^−2 UVA), 1 h treatment, neutral red dye uptake
[8] = Dark (sham irradiated), neutral red dye uptake

| Compound | pIC50 ([1]; Homo sapiens, light or radiation study) | pIC50 ([1]; Homo sapiens, light or radiation study, 1 h) | pIC50 ([2]; +365 nm (5 J cm^−2 UVA)) | pIC50 ([2]; Dark (sham irradiated)) | pIC50 ([3]; A2780, +365 nm (5 J cm^−2 UVA)) | pIC50 ([3]; A2780, Dark (sham irradiated)) | IC50 (cisplatin)/IC50(photoPt) [3] | pIC50 [1, 7] | pIC50 [1, 8] | IC50 (cisplatin)/IC50(photoPt) ([2]; fold difference vs cisplatin under identical conditions) | phototoxicity / photocytotoxicity (HaCaT, A2780, A2780CIS) | inhibition of DNA migration (DNA crosslinking), irradiated samples (DNA) | fold less phototoxic than 7t ([1]; HaCaT cells, UVA) | IC50 (cisplatin)/IC50(photoPt) [4] | fold more cytotoxic following irradiation than treatment with cisplatin (a number of cell lines) | IC50 (cisplatin)/IC50(photoPt) [5] | IC50 (cisplatin)/IC50(photoPt) [6] |
| --- | --- | --- | --- | --- | --- | --- | --- | --- | --- | --- | --- | --- | --- | --- | --- | --- | --- |
| CN(C)CCCN1c2ccccc2Sc2ccc(Cl)cc21 [CPZ, Chlorpromazine, reference compound] | 3.62 | 5.05 |  |  |  |  |  |  |  |  |  |  |  |  |  |  |  |
| cis,trans,cis-[Pt(N3)2(OH)2(NH3)(pentylamine)] [Complex 6c] |  |  | < 3.62 | < 3.62 | < 3.62 | < 3.62 | 0.6 | 3.65 | < 3.62 |  |  |  |  |  |  |  |  |
| cis,trans,cis-[Pt(N3)2(OH)2(NH3)(propylamine)] [Complex 4c] |  |  |  |  | 4.03 | < 3.59 | 1.6 | 3.69 | < 3.59 |  |  |  |  |  |  |  |  |
| cis,trans,cis-[Pt(N3)2(OH)2(NH3)(pyridine)] [Complex 7c] |  |  | 3.96 | < 3.61 | 4.10 | < 3.61 | 1.9 | 4.00 | < 3.61 | 2.4 | the most phototoxic cis compounds investigated | more effective at inhibiting DNA migration (at low doses) | approximately 10 fold |  |  |  |  |
| trans,trans,trans-[Pt(N3)2(OH)2(NH3)(py)] [Complex 7t] |  |  |  |  |  |  |  |  |  |  | the most phototoxic molecule tested; also recorded: the most phototoxic complex which still maintains dark stability |  |  | 15.4 | up to 90 × | 21.2 | 80.0 |
